≈ marks a conversion by molar mass, not a printed value. *1 amine or outer side, *2 acyl side, *3 side chain or, on linkers, in order; H or OH if unused. Where a SMILES comes first, the peptide text is derived from it. Bridges are numbered along the chain shown (N, C = ends). [ ]: non-standard residue; d: D form. The star is where a group is joined. hTyr(3S-OH,4S-OH,3'-OSO3H) = N[C@H](C(=O)O)[C@H](O)[C@@H](O)c1ccc(O)c(OS(=O)(=O)O)c1; Orn(4R-OH,5R-OH) = O=C([C@H](C[C@@H](O)[C@@H](O)N[*:3])N[*:1])[*:2]; Pro(3S-OH,4S-Me) = C[C@H]1CN[C@H](C(=O)O)[C@H]1O; X1 = CCCCCOc1ccc(-c2cc(-c3ccc(C(=O)*)cc3)no2)cc1; Gln(3R-OH) = NC(=O)C[C@@H](O)[C@H](N)C(=O)O; Hyp = O=C(O)[C@@H]1C[C@@H](O)CN1
Key:
Format in all cases: functional
[1] = tested on: Candida albicans; experiment: Antifungal activity against Candida albicans NCPF6525 after 24 hrs by EUCAST test
How it was run: (§1)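 EUCAST broth microdilution with aqueous doubling dilutions of drug. Inoculum grown overnight at 30°C in NGY, then added to MOPS-buffered RPMI 1640 with 2% glucose at an initial 10^5 yeasts/ml. Incubated 35°C for 24 h. MICs taken from triplicate spectrophotometric dose-response data as 50% and 80% growth-reduction endpoints.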

[2] = tested on: Candida albicans; experiment: Antifungal activity against Candida albicans T28 after 24 hrs by CLSI M27-A test
How it was run: (§2)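 CLSI M27-A broth microdilution with aqueous doubling dilutions of drug. Inoculum grown overnight at 30°C in NGY medium, then added to MOPS-buffered RPMI 1640 at an initial 10^3 yeasts/ml. Incubated 35°C for 24 h. MIC read visually as the lowest concentration giving a marked decrease in visible growth; paradoxical or trailing growth noted.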

[3] = tested on: Candida albicans; experiment: Antifungal activity against Candida albicans T28 after 24 hrs by EUCAST test; how it was run: as §1
[4] = tested on: Candida albicans; experiment: Antifungal activity against Candida albicans T32 after 24 hrs by CLSI M27-A test; how it was run: as §2
[5] = tested on: Candida albicans; experiment: Antifungal activity against Candida albicans SC5314 after 24 hrs by CLSI M27-A test; conditions: SC5314, 24 h; how it was run: as §2
[6] = tested on: Candida albicans; experiment: Antifungal activity against Candida albicans SC5314 after 24 hrs by EUCAST test; conditions: SC5314, 24 h; how it was run: as §1
[7] = tested on: Candida albicans; experiment: Antifungal activity against Candida albicans SCS68858 after 24 hrs by CLSI M27-A test; how it was run: as §2
[8] = tested on: Candida albicans; experiment: Antifungal activity against Candida albicans AM2003/0083 after 24 hrs by CLSI M27-A test; how it was run: as §2
[9] = tested on: Candida albicans; experiment: Antifungal activity against Candida albicans B06-341 after 24 hrs by CLSI M27-A test; how it was run: as §2
[10] = tested on: Candida albicans; experiment: Antifungal activity against Candida albicans HK04M102095 after 24 hrs by CLSI M27-A test; how it was run: as §2
[11] = tested on: Candida albicans; experiment: Antifungal activity against Candida albicans JIMS101103 after 24 hrs by EUCAST test; how it was run: as §1
[12] = tested on: Candida albicans; experiment: Antifungal activity against Candida albicans JIMS132203 after 24 hrs by CLSI M27-A test; how it was run: as §2
[13] = tested on: Candida albicans; experiment: Antifungal activity against Candida albicans JIMS132203 after 24 hrs by EUCAST test; how it was run: as §1
[14] = tested on: Candida albicans; experiment: Antifungal activity against Candida albicans JIMS146204 after 24 hrs by CLSI M27-A test; how it was run: as §2
[15] = tested on: Candida albicans; experiment: Antifungal activity against Candida albicans JIMS146204 after 24 hrs by EUCAST test; how it was run: as §1
[16] = tested on: Candida albicans; experiment: Antifungal activity against Candida albicans NCPF6525 after 24 hrs by CLSI M27-A test; how it was run: as §2
[17] = tested on: Candida albicans; experiment: Antifungal activity against Candida albicans NR3 after 24 hrs by CLSI M27-A test; how it was run: as §2
[18] = tested on: Candida albicans; experiment: Antifungal activity against Candida albicans T26 after 24 hrs by CLSI M27-A test; how it was run: as §2
[19] = tested on: Candida albicans; experiment: Antifungal activity against Candida albicans T26 after 24 hrs by EUCAST test; how it was run: as §1
[20] = tested on: Candida albicans; experiment: Antifungal activity against Candida albicans Y109 after 24 hrs by CLSI M27-A test; how it was run: as §2
[21] = tested on: Candida albicans; experiment: Antifungal activity against Candida albicans Y109 after 24 hrs by EUCAST test; how it was run: as §1
[22] = tested on: Candida dubliniensis; experiment: Antifungal activity against Candida dubliniensis 81/060 after 24 hrs by EUCAST test; how it was run: as §1
[23] = tested on: Candida dubliniensis; experiment: Antifungal activity against Candida dubliniensis 90/033 after 24 hrs by EUCAST test; how it was run: as §1
[24] = tested on: Candida dubliniensis; experiment: Antifungal activity against Candida dubliniensis 910Aa after 24 hrs by CLSI M27-A test; how it was run: as §2
[25] = tested on: Candida dubliniensis; experiment: Antifungal activity against Candida dubliniensis 910Aa after 24 hrs by EUCAST test; how it was run: as §1
[26] = tested on: Candida dubliniensis; experiment: Antifungal activity against Candida dubliniensis KR after 24 hrs by EUCAST test
How it was run: (§3)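 Yeasts were grown overnight at 30°C in NGY, then inoculated at 10^5 yeasts/ml initial concentration into MOPS-buffered RPMI 1640 with 2% glucose containing aqueous doubling dilutions of drug. Plates were held at 35°C for 24 h. MICs came from triplicate spectrophotometric dose-response data at 50% and 80% growth-reduction endpoints. Trailing meant a >100-fold gap between these endpoints; paradoxical meant regrowth ≥5% above the curve minimum.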

[27] = tested on: Candida dubliniensis; experiment: Antifungal activity against Candida dubliniensis Leic875 after 24 hrs by CLSI M27-A test
How it was run: (§4)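 Broth microdilution with echinocandins as aqueous doubling dilutions. Yeasts were grown overnight at 30°C in NGY and seeded at 10^3 yeasts/ml initial concentration in MOPS-buffered RPMI 1640, then incubated at 35°C for 24 h. The MIC was read visually as the lowest concentration giving a marked decrease in visible growth; paradoxical or trailing growth was noted.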

[28] = tested on: Candida dubliniensis; experiment: Antifungal activity against Candida dubliniensis Leic875 after 24 hrs by EUCAST test; how it was run: as §3
[29] = tested on: Candida dubliniensis; experiment: Antifungal activity against Candida dubliniensis Leic952 after 24 hrs by CLSI M27-A test; how it was run: as §4
[30] = tested on: Candida dubliniensis; experiment: Antifungal activity against Candida dubliniensis SCS17154969-2 after 24 hrs by CLSI M27-A test; how it was run: as §4
[31] = tested on: Candida dubliniensis; experiment: Antifungal activity against Candida dubliniensis SCS59662 after 24 hrs by CLSI M27-A test; how it was run: as §4
[32] = tested on: Candida dubliniensis; experiment: Antifungal activity against Candida dubliniensis SCS59662 after 24 hrs by EUCAST test; how it was run: as §3
[33] = tested on: Candida dubliniensis; experiment: Antifungal activity against Candida dubliniensis SCS65875C after 24 hrs by EUCAST test; how it was run: as §3
[34] = tested on: Candida dubliniensis; experiment: Antifungal activity against Candida dubliniensis B71507 after 24 hrs by CLSI M27-A test; how it was run: as §4
[35] = tested on: Candida dubliniensis; experiment: Antifungal activity against Candida dubliniensis B71507 after 24 hrs by EUCAST test; how it was run: as §3
[36] = tested on: Candida dubliniensis; experiment: Antifungal activity against Candida dubliniensis IK after 24 hrs by EUCAST test; how it was run: as §3
[37] = tested on: Candida dubliniensis; experiment: Antifungal activity against Candida dubliniensis J930936 after 24 hrs by CLSI M27-A test; how it was run: as §4
[38] = tested on: Candida dubliniensis; experiment: Antifungal activity against Candida dubliniensis J930936 after 24 hrs by EUCAST test; how it was run: as §3
[39] = tested on: Candida dubliniensis; experiment: Antifungal activity against Candida dubliniensis SCSBB417709 after 24 hrs by EUCAST test; how it was run: as §3
[40] = tested on: Candida dubliniensis; experiment: Antifungal activity against Candida dubliniensis ST after 24 hrs by EUCAST test; how it was run: as §3
[41] = tested on: Candida parapsilosis; experiment: Antifungal activity against Candida parapsilosis ATCC 22019 after 24 hrs by CLSI M27-A test; conditions: Lodderomyces parapsilosis, ATCC 22019, 24 h; how it was run: as §4
[42] = tested on: Candida parapsilosis; experiment: Antifungal activity against Candida parapsilosis ATCC 22019 after 24 hrs by EUCAST test; conditions: Lodderomyces parapsilosis, ATCC 22019, 24 h; how it was run: as §3
[43] = tested on: Pichia kudriavzevii; experiment: Antifungal activity against Candida krusei ATCC 6258 after 24 hrs by EUCAST test; conditions: ATCC 6258, 24 h; how it was run: as §3
[44] = tested on: Pichia kudriavzevii; experiment: Antifungal activity against Candida krusei ATCC 6258 after 24 hrs by CLSI M27-A test; conditions: ATCC 6258, 24 h
How it was run: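 Broth microdilution per CLSI M27-A. Drugs were prepared as aqueous doubling dilutions. Inoculum was grown overnight at 30°C in neopeptone-yeast extract-glucose medium, then added to MOPS-buffered RPMI 1640 at an initial 10^3 yeasts/ml. Plates were incubated at 35°C for 24 h. MIC was read visually as the lowest concentration giving a marked decrease in visible growth.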

## CCCCCOc1ccc(-c2cc(-c3ccc(C(=O)N[C@H]4C[C@@H](O)[C@@H](O)NC(=O)[C@@H]5[C@@H](O)[C@@H](C)CN5C(=O)[C@H]([C@H](O)CC(N)=O)NC(=O)[C@H]([C@H](O)[C@@H](O)c5ccc(O)c(OS(=O)(=O)O)c5)NC(=O)[C@@H]5C[C@@H](O)CN5C(=O)[C@H]([C@@H](C)O)NC4=O)cc3)no2)cc1 [MICAFUNGIN] (X1-[Orn(4R-OH,5R-OH)]T[Hyp][hTyr(3S-OH,4S-OH,3'-OSO3H)][Gln(3R-OH)][Pro(3S-OH,4S-Me)]; lactam 1-C)
[1]
  MIC50: ≤ 0.032 µg/mL
[2]
  MIC50: ≤ 0.032 µg/mL
[3]
  MIC50: ≤ 0.032 µg/mL
[4]
  MIC50: ≤ 0.032 µg/mL
[5]
  MIC50: ≤ 0.032 µg/mL
[6]
  MIC50: ≤ 0.032 µg/mL
[7]
  MIC50: ≤ 0.032 µg/mL
[8]
  MIC50: ≤ 0.032 µg/mL
[9]
  MIC50: ≤ 0.032 µg/mL
[10]
  MIC50: ≤ 0.032 µg/mL
[11]
  MIC50: ≤ 0.032 µg/mL
[12]
  MIC50: ≤ 0.032 µg/mL
[13]
  MIC50: ≤ 0.032 µg/mL
[14]
  MIC50: ≤ 0.032 µg/mL
[15]
  MIC50: ≤ 0.032 µg/mL
[16]
  MIC50: ≤ 0.032 µg/mL
[17]
  MIC50: 1 µg/mL (≈ 0.787 µM)
[18]
  MIC50: 1 µg/mL (≈ 0.787 µM)
[19]
  MIC50: 1 µg/mL (≈ 0.787 µM)
[20]
  MIC50: 0.25 µg/mL (≈ 0.197 µM)
[21]
  MIC50: 0.25 µg/mL (≈ 0.197 µM)
[22]
  MIC50: ≤ 0.032 µg/mL
[23]
  MIC50: 0.063 µg/mL (≈ 0.0496 µM)
[24]
  MIC50: ≤ 0.032 µg/mL
[25]
  MIC50: ≤ 0.032 µg/mL
[26]
  MIC50: ≤ 0.032 µg/mL
[27]
  MIC50: ≤ 0.032 µg/mL
[28]
  MIC50: ≤ 0.032 µg/mL
[29]
  MIC50: ≤ 0.032 µg/mL
[30]
  MIC50: ≤ 0.032 µg/mL
[31]
  MIC50: ≤ 0.032 µg/mL
[32]
  MIC50: ≤ 0.032 µg/mL
[33]
  MIC50: ≤ 0.032 µg/mL
[34]
  MIC50: ≤ 0.032 µg/mL
[35]
  MIC50: 0.063 µg/mL (≈ 0.0496 µM)
[36]
  MIC50: ≤ 0.032 µg/mL
[37]
  MIC50: ≤ 0.032 µg/mL
[38]
  MIC50: ≤ 0.032 µg/mL
[39]
  MIC50: ≤ 0.032 µg/mL
[40]
  MIC50: 0.063 µg/mL (≈ 0.0496 µM)
[41]
  MIC50: 0.25 µg/mL (≈ 0.197 µM)
[42]
  MIC50: 0.5 µg/mL (≈ 0.394 µM)
[43]
  MIC50: 0.13 µg/mL (≈ 0.102 µM)
[44]
  MIC50: 0.13 µg/mL (≈ 0.102 µM)

— ChEMBL document CHEMBL1143838, “Candida albicans and Candida dubliniensis respond differently to echinocandin antifungal agents in vitro” (2007)
